In PMC7330163 (Pharmacology Research & Perspectives, 2020):
pEC50: −log10 of the molar value. Marks after values point to notes of the source that are not given here.

Legend:
[1] = Single-dose intravenous pharmacokinetics in dog; format: in vivo, Beagle dog; conditions: male, plasma
How it was run: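 Three male Beagles in a cross-over design with 7-day wash-out between dosing events. The intravenous solution was PEG400/N-methylpyrrolidone/50 mmol/L TRIS-HCl pH 8.3 (1:1:2 v/v/v). Plasma stored at −20°C. T1/2 = ln(2)/λz; AUC by log-linear trapezoidal rule.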

[2] = Single-dose oral pharmacokinetics in dog; format: in vivo; conditions: male, Beagle, plasma
[3] = Toxicokinetics of the 4-week toxicity study in rat; format: in vivo, Sprague-Dawley rat; conditions: for AUC0‐24 h (day 8/28): day 28
Cyp3a2 [4] = assay: Taqman mRNA upregulation in rat liver, 4-week toxicity study; format: in vivo, Sprague-Dawley rat; conditions: male rats, 4-week study
How it was run: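 Livers came from satellite-group rats of both sexes (n = 5–6) in the 4-week study, dosed once daily at 0, 50, 150, 450 or 1500 mg/kg in modified gelatine. Transcripts quantified by comparative Ct, normalised to 18S and to vehicle-treated controls; fold change = 2−ΔΔCT.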

Cyp3a2 [5] = assay: Taqman mRNA upregulation in rat liver, 8-day mechanistic follow-up study; format: in vivo, Sprague-Dawley rat; conditions: male rats, 8-day follow-up study, relative to vehicle control
How it was run: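 Male Sprague-Dawley rats (n = 4) were given 0, 5, 15 or 50 mg/kg daily for 8 days as a suspension in modified gelatine. Liver transcripts were normalised to 18S and to vehicle-treated rats by the ΔΔCT method; fold = 2−ΔΔCT.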

Cyp2c12 = assay: Taqman mRNA upregulation in rat liver; format: in vivo, Sprague-Dawley rat; conditions: either sex
Cyp2c13 = assay: Taqman mRNA upregulation in rat liver; format: in vivo, Sprague-Dawley rat; conditions: male-specific
Cyp3a12 = assay: Taqman mRNA upregulation in dog liver, 4-week toxicity study; format: in vivo, Beagle dog; conditions: 4 weeks; for increase in Cyp3a12 mRNA expression: 500 mg/kg
How it was run: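 Liver samples (n = 2–3) came from main-group Beagles of the 4-week study, dosed daily at 0, 5, 50 or 500 mg/kg in modified gelatine. Cyp3a12 transcript normalised to 18S and to vehicle-treated dogs (ΔΔCT); fold = 2−ΔΔCT.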

CYP3A4 [6] = assay: Induction of P450 mRNA in human hepatocytes; format: cell-based; conditions: 10 µmol/L
How it was run: (§1)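 Three human hepatocyte batches were cultured as monolayers and treated for 48–89 h with test compound, diluted 1000-fold from DMSO stock, or vehicle. Medium with fresh drug renewed every 24 h; rifampicin and omeprazole served as positive controls. CYP mRNA then measured.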

CYP3A4 [7] = assay: Induction of P450 enzyme activity in human hepatocytes; format: cell-based; conditions: up to 10 µmol/L
How it was run: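 Three batches of human hepatocyte monolayers were exposed for 48–89 h to test compound (DMSO stock diluted 1000-fold), with medium and fresh drug or vehicle renewed every 24 h; rifampicin and omeprazole as positive controls. Cells then washed with MEM, held 10 min at 37°C, and incubated with 200 µmol/L nifedipine for 2 h at 37°C, 5% CO2, as CYP3A4 activity marker.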

CYP1A2 = assay: Induction of P450 mRNA in human hepatocytes; format: cell-based; conditions: up to 10 µmol/L
How it was run: as §1

[8] = target: T1, human pregnane X receptor (Homo sapiens, UniProt O75469); assay: PXR reporter-gene assay in green monkey kidney CV-1 cells; format: cell-based
T1 sequence (O75469 1-434): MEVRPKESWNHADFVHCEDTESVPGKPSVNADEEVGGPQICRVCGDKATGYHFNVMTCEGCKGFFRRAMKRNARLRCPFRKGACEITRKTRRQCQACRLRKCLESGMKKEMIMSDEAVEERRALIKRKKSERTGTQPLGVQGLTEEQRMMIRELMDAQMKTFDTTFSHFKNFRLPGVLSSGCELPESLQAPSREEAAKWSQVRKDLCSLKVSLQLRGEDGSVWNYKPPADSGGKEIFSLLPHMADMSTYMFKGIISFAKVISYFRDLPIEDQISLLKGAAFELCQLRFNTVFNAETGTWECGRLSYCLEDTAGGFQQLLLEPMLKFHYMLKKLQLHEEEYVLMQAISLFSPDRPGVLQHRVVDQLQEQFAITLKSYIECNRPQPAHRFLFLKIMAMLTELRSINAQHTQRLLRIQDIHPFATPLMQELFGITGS
How it was run: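 CV-1 cells were grown 3 days in DMEM/F12 with charcoal-treated FBS, then seeded at 25 000/well and lipofected with hPXR expression vector (0.1 ng), CYP3A4-luciferase reporter (20 ng) and β-galactosidase vector (60 ng). After 24 h, cells were treated 24 h in triplicate with 0.03–30 µmol/L test compound or rifampicin in delipidated charcoal-treated FBS medium. Luciferase normalised to β-galactosidase, expressed as fold over DMSO.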

[9] = man, therapeutic dose of 10 mg; clinical trials ref 19; cited from earlier work
CYP3A4 [10] = conditions: clinical trials, man, 10 mg; cited from earlier work

CCCNS(=O)(=O)Nc1ncnc(OCCOc2ncc(Br)cn2)c1-c1ccc(Br)cc1 [macitentan]
AUC ([1]; Beagle, 0.1 mg/kg): 320 ng·h/mL | Vd ([1]; Beagle, 0.1 mg/kg): 1.2 L/kg | clearance ([1]; Beagle, 0.1 mg/kg): 5.2 mL/min/kg | half-life ([1]; Beagle, 0.1 mg/kg): 3.9 h | AUC ([1]; Beagle, 0.3 mg/kg): 910 ng·h/mL | Vd ([1]; Beagle, 0.3 mg/kg): 1.1 L/kg | clearance ([1]; Beagle, 0.3 mg/kg): 5.7 mL/min/kg | half-life ([1]; Beagle, 0.3 mg/kg): 4.3 h | half-life ([1]; beagle): 3.9 to 4.3 h | AUC ([2]; 1 mg/kg): 2370 ng·h/mL | Cmax ([2]; 1 mg/kg): 410 ng/mL | Tmax ([2]; 1 mg/kg): 2 h | AUC ([2]; 10 mg/kg): 27500 ng·h/mL | bioavailability ([2]; 10 mg/kg): 86% | AUC0‐24 h (day 1) ([3]; females, 50 mg/kg daily oral): 726 μg/mL"h | AUC0‐24 h (day 8/28) ([3]; females, 50 mg/kg daily oral): 490 μg/mL"h | AUC0‐24 h (day 1) ([3]; females, 150 mg/kg daily oral): 1160 μg/mL"h | AUC0‐24 h (day 8/28) ([3]; females, 150 mg/kg daily oral): 776 μg/mL"h | AUC0‐24 h (day 1) ([3]; females, 450 mg/kg daily oral): 1590 μg/mL"h | AUC0‐24 h (day 8/28) ([3]; females, 450 mg/kg daily oral): 1280 μg/mL"h | AUC0‐24 h (day 1) ([3]; females, 1500 mg/kg daily oral): 2500 μg/mL"h | AUC0‐24 h (day 8/28) ([3]; females, 1500 mg/kg daily oral): 1590 μg/mL"h | AUC0‐24 h (day 1) ([3]; males, 50 mg/kg daily oral): 213 μg/mL"h | AUC0‐24 h (day 8/28) ([3]; males, 50 mg/kg daily oral): 114 μg/mL"h | AUC0‐24 h (day 1) ([3]; males, 150 mg/kg daily oral): 382 μg/mL"h | AUC0‐24 h (day 8/28) ([3]; males, 150 mg/kg daily oral): 200 μg/mL"h | AUC0‐24 h (day 1) ([3]; males, 450 mg/kg daily oral): 595 μg/mL"h | AUC0‐24 h (day 8/28) ([3]; males, 450 mg/kg daily oral): 327 μg/mL"h | AUC0‐24 h (day 1) ([3]; males, 1500 mg/kg daily oral): 979 μg/mL"h | AUC0‐24 h (day 8/28) ([3]; males, 1500 mg/kg daily oral): 365 μg/mL"h | Upregulation of Cyp3a2 mRNA (Cyp3a2 [4]; 50 mg/kg daily, relative to vehicle control = 1.00): 3.65 ± 1.03 | Upregulation of Cyp3a2 mRNA (Cyp3a2 [4]; 150 mg/kg daily, relative to vehicle control): 4.53 ± 1.31 | Upregulation of Cyp3a2 mRNA (Cyp3a2 [4]; 450 mg/kg daily, relative to vehicle control): 5.21 ± 1.33 | Upregulation of Cyp3a2 mRNA (Cyp3a2 [4]; 1500 mg/kg daily, relative to vehicle control): 6.50 ± 2.40 | Upregulation of Cyp3a2 mRNA (Cyp3a2 [5]; 5 mg/kg daily): 1.46 ± 0.18 | Upregulation of Cyp3a2 mRNA (Cyp3a2 [5]; 15 mg/kg daily): 2.37 ± 1.43 | Upregulation of Cyp3a2 mRNA (Cyp3a2 [5]; 50 mg/kg daily): 4.04 ± 0.98 | Induction of Cyp2c12 mRNA (Cyp2c12): No induction | Induction of Cyp2c13 mRNA (Cyp2c13): No induction | Upregulation of Cyp3a12 mRNA (Cyp3a12; female dogs, 5 mg/kg daily, relative to vehicle control): 2.84 ± 0.44 | Upregulation of Cyp3a12 mRNA (Cyp3a12; female dogs, 50 mg/kg daily, relative to vehicle control): 4.34 ± 0.61 | Upregulation of Cyp3a12 mRNA (Cyp3a12; female dogs, 500 mg/kg daily, relative to vehicle control, n = 2 only): 12.7 ^a | increase in Cyp3a12 mRNA expression (Cyp3a12; female dogs): 12.7 fold | Upregulation of Cyp3a12 mRNA (Cyp3a12; male dogs, 5 mg/kg daily, relative to vehicle control = 1.00): 1.63 ± 0.72 | Upregulation of Cyp3a12 mRNA (Cyp3a12; male dogs, 50 mg/kg daily, relative to vehicle control): 6.45 ± 1.71 | Upregulation of Cyp3a12 mRNA (Cyp3a12; male dogs, 500 mg/kg daily, relative to vehicle control): 18.6 ^b | increase in Cyp3a12 mRNA expression (Cyp3a12; male dogs): 18.6 fold | increase in CYP3A4 mRNA vs DMSO control (CYP3A4 [6]): about 11 fold | increase in CYP3A4 enzyme activity (CYP3A4 [7]): fivefold | change in CYP1A2 mRNA expression (CYP1A2): No change | pEC50 [8]: 5.92 | plasma exposure (AUC0‐24h) [9]: 5400 ng·h/mL | effect on the pharmacokinetics of the sensitive CYP3A4 substrate sildenafil (CYP3A4 [10]): neither changed the pharmacokinetics
